Values after ≈ are worked out from the molar mass of the structure shown. One block for each compound: values may come before it.
Tests used:
Cytochrome P450 3A4 = Cytochrome P450 3A4 (Homo sapiens, UniProt P08684); experiment: Time dependent inhibition of CYP3A4 in human liver microsomes using midazolam as substrate assessed as ratio of Kinact to Ki preincubated for 0 to 30 mins followed by NADPH addition in phosphate buffer at 50 uM; type: ADME
In short: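 Compound was preincubated with human liver microsomes (0.5 mg/mL) in 100 mM phosphate buffer with 1 mM NADPH for 0, 5, 15 and 30 min, testing 50 μM plus serial dilutions. The mix was diluted 20-fold and incubated with 20 μM midazolam to measure residual CYP3A4 activity. Activity versus preincubation time gave the kinetic TDI parameters.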

[1] = target: Serine/threonine-protein kinase ATR (Homo sapiens, UniProt Q13535); experiment: Inhibition of ATR (unknown origin) using Avi-tagged protein substrate by alphascreen assay
Serine/threonine-protein kinase ATR, sequence (Q13535 whole entry, canonical isoform): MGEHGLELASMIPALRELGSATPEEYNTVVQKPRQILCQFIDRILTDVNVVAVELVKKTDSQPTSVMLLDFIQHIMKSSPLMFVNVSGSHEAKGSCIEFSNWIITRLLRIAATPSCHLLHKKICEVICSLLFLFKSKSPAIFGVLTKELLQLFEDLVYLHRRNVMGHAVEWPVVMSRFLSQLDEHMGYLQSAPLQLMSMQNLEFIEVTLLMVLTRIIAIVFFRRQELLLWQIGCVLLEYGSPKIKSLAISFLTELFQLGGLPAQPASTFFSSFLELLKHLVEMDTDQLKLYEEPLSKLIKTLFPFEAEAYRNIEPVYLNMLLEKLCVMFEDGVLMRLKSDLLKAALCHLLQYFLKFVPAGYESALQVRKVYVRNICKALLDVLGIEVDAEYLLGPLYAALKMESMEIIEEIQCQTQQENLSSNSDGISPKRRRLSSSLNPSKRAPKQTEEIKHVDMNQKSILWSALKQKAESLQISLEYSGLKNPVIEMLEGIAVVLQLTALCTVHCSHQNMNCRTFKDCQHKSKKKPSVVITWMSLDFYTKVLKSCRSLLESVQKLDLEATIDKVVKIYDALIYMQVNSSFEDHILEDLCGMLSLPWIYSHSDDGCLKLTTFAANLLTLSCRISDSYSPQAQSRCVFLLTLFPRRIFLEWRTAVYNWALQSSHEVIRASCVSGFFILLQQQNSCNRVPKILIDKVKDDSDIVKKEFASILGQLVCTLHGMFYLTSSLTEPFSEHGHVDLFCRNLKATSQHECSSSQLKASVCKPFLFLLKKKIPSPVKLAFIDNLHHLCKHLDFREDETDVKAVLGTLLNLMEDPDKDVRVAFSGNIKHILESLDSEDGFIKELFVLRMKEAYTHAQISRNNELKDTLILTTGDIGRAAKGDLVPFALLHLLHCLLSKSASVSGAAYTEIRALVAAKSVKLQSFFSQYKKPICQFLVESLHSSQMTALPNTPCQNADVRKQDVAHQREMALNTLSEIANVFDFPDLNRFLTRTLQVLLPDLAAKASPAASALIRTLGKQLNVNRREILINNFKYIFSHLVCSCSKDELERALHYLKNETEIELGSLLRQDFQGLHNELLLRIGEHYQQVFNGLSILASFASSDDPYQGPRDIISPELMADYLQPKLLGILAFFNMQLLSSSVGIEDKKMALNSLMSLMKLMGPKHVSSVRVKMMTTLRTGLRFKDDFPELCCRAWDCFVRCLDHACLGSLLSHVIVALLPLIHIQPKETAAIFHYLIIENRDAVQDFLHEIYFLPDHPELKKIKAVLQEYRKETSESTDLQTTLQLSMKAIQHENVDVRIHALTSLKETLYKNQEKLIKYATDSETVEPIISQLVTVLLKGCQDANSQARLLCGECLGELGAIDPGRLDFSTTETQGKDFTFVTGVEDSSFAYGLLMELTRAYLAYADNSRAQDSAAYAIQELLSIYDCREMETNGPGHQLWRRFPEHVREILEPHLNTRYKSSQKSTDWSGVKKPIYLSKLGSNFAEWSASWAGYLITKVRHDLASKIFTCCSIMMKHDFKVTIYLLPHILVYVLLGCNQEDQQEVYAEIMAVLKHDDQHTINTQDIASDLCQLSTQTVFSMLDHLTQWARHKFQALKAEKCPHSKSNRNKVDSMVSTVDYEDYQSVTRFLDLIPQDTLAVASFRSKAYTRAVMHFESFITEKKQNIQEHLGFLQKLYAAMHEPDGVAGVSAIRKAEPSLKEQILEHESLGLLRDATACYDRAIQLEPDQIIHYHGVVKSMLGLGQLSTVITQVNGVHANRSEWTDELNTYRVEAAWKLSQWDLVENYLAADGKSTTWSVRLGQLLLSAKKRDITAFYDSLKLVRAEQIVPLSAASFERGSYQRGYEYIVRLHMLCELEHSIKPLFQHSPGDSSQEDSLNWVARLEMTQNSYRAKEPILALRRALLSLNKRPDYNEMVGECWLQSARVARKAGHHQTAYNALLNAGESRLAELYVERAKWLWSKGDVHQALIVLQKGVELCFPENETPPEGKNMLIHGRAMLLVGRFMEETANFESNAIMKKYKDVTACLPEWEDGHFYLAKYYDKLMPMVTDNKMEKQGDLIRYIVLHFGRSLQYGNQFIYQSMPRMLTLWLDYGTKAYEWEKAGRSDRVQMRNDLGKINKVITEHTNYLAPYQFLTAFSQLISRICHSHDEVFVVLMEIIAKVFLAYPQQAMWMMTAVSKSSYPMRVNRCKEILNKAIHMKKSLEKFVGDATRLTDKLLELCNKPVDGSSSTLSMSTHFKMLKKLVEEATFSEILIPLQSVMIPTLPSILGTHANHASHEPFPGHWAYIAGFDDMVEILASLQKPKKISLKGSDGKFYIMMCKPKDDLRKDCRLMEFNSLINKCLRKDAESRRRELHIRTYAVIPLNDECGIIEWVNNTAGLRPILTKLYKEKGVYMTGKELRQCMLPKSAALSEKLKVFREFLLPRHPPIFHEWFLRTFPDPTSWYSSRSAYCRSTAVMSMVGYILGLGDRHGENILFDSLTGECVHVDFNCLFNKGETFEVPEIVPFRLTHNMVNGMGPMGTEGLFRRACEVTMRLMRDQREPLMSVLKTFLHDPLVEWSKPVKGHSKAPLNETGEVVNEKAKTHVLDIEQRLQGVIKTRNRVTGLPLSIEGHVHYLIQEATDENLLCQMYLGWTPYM

[2] = target: Phosphatidylinositol 4,5-bisphosphate 3-kinase catalytic subunit alpha isoform (Homo sapiens, UniProt P42336); experiment: Inhibition of PI3Kalpha (unknown origin)
Phosphatidylinositol 4,5-bisphosphate 3-kinase catalytic subunit alpha isoform, sequence (P42336 whole entry, canonical isoform): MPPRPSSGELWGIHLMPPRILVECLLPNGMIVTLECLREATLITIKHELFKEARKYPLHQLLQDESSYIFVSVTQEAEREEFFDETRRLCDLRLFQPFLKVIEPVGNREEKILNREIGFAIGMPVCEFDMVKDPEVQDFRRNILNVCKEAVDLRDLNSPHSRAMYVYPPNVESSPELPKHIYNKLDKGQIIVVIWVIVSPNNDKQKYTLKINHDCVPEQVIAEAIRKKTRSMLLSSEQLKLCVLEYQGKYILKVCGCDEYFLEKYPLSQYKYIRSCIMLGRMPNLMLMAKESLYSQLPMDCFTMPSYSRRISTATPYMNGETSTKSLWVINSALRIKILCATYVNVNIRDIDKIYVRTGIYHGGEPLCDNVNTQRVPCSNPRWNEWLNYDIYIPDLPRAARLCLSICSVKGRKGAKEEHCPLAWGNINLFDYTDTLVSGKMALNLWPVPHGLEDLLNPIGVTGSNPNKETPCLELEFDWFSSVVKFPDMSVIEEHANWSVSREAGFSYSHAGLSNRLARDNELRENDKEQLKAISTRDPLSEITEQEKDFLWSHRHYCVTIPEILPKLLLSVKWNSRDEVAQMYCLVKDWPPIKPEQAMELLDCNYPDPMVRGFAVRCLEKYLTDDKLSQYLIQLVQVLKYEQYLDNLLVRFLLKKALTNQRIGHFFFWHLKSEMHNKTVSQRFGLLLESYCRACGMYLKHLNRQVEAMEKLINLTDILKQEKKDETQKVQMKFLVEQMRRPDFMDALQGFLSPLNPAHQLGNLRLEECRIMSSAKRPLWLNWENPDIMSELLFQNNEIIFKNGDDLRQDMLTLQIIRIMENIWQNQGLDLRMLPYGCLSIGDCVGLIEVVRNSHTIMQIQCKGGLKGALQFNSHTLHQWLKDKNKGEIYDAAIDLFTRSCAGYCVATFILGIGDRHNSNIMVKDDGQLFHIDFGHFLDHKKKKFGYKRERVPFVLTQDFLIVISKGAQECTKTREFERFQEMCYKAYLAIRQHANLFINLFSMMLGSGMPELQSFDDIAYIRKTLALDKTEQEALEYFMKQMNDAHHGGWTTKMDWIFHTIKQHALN

[3] = Inhibition of CHK1 in HeLa S3 cells assessed as inhibition of phosphorylation at ser345 by AlphaScreen SureFire CHK1 (p-Ser345) assay
[4] = Solubility of the compound in PBS buffer at pH 7 by miniaturized shake flask equilibrium solubility assay
[5] = target: Serine/threonine-protein kinase mTOR (Homo sapiens, UniProt P42345); experiment: Inhibition of mTOR (unknown origin) by alphascreen SureFire p70 S6K (p-Thr389) assay
In short: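 They were treated with compound for 1 h under the same conditions. The read-out was p70 S6K phospho-Thr389.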

[6] = target: Serine-protein kinase ATM (Homo sapiens, UniProt Q13315); experiment: Inhibition of ATM (unknown origin) using p53-Q10-K17 peptide substrate by alphascreen assay
[7] = target: DNA-dependent protein kinase catalytic subunit (Homo sapiens, UniProt P78527)
[8] = Apparent permeability across basolateral to apical side in human Caco2 cells at pH 7.4; settings: Caco-2, pH 7.4
[9] = Apparent permeability across apical to basolateral side in human Caco2 cells at pH 7.4; settings: Caco-2, pH 7.4
[10] = Octanol-water distribution coefficient, log D of the compound with pH 7.4 PBS buffer
[11] = target: Voltage-gated inwardly rectifying potassium channel KCNH2 (Homo sapiens, UniProt Q12809); experiment: Inhibition of human ERG by automated whole cell electrophysiology
[12] = Volume of distribution at steady state in rat at 2.5 mg/kg; type: ADME, organism-based; set-up: dose 2.5 mg/kg; settings: in vivo, read-out: Vdss
[13] = Clearance in rat at 2.5 mg/kg; type: ADME, organism-based; set-up: dose 2.5 mg/kg; settings: in vivo
[14] = Oral bioavailability in rat at 2.5 mg/kg; type: ADME, organism-based; settings: in vivo
[15] = Half life in rat at 2.5 mg/kg; type: ADME, organism-based; set-up: dose 2.5 mg/kg; settings: in vivo
Liver microsome = experiment: Metabolic stability in human liver microsomes assessed as level of GSH adduct after 60 mins at 10 uM by GSH trapping assay; settings: 1 h

Cytochrome P450 3A4, sequence (P08684 whole entry): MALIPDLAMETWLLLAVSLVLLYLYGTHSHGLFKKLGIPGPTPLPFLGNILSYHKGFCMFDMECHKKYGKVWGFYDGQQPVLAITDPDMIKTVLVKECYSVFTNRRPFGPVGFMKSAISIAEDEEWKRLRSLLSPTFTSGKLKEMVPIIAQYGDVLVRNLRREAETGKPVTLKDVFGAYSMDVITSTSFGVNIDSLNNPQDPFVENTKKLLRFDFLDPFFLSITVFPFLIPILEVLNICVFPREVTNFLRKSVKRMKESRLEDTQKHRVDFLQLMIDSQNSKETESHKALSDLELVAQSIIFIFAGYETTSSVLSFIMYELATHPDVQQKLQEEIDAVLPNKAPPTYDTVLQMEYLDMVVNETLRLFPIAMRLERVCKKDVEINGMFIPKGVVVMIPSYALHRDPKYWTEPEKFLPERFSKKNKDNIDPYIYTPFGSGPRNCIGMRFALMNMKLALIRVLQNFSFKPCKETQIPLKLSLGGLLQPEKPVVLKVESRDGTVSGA

SMILES: C[C@@H]1Cn2ncc(-c3ccc(S(C)(=O)=O)cc3)c2CN1c1ccnc2[nH]ccc12
IC50 [5]: 1100 nM
IC50 [6]: 130 nM
IC50 [1]: 0.3 nM
IC50 [7]: 140 nM

SMILES: C[C@@H]1Cn2ncc(C3CCN(S(C)(=O)=O)CC3)c2CN1c1ccnc(N)c1
inhibition (INH) (Cytochrome P450 3A4): Active
IC50 [1]: 440 nM

SMILES: CC1(C)Cn2ncc(C3CCN(S(C)(=O)=O)CC3)c2CN1c1cc(Cl)nc2[nH]ccc12
Ratio (Cytochrome P450 3A4): 0.023 µL/min/pmol
IC50 [1]: 6200 nM

SMILES: C[C@@H]1[C@@H](C)n2ncc(C3CCN(S(C)(=O)=O)CC3)c2CN1c1ccnc2[nH]ccc12
Ratio (Cytochrome P450 3A4): 0.004 µL/min/pmol
IC50 [1]: 2100 nM

SMILES: C[C@@H]1Cc2ncn(C3CCN(S(C)(=O)=O)CC3)c2CN1c1ccnc2[nH]ccc12
Ratio (Cytochrome P450 3A4): 0.001 µL/min/pmol
IC50 [1]: 41 nM

SMILES: C[C@@H]1Cn2ncc(C3CCN(S(C)(=O)=O)CC3)c2C(=O)N1c1ccnc2[nH]ccc12
TDI (Cytochrome P450 3A4): Not Active
IC50 [1]: 64 nM

SMILES: [2H][C@@]1(C)Cn2ncc(C3CCN(S(C)(=O)=O)CC3)c2CN1c1cc(Cl)nc2[nH]ccc12
Stability (Liver microsome): Stable

SMILES: [2H]C1([2H])c2c(C3CCN(S(C)(=O)=O)CC3)cnn2C[C@@H](C)N1c1cc(Cl)nc2[nH]ccc12
Stability (Liver microsome): Unstable

SMILES: [2H]C1([2H])c2c(C3CCN(S(C)(=O)=O)CC3)cnn2C[C@@]([2H])(C)N1c1cc(Cl)nc2[nH]ccc12
Stability (Liver microsome): Unstable

Second part, led by results:

inhibition (INH) (Cytochrome P450 3A4): Active
IC50 [1]: 2 nM
SMILES: C[C@@H]1Cn2ncc(C3CCN(S(C)(=O)=O)CC3)c2CN1c1ccnc2[nH]cnc12

IC50 [2]: 9 nM
IC50 [1]: 26 nM
SMILES: COc1ccc(-c2ccc3ncc(-c4ccc(C(N)=O)cc4)n3n2)cc1OC

IC50 [3]: 44 nM
IC50 [2]: 40 nM
IC50 [1]: 0.5 nM
SMILES: CN(C)S(=O)(=O)c1ccc(-c2cnc3ccc(-c4ccnc5[nH]ccc45)nn23)cc1

IC50 [2]: 1100 nM
IC50 [1]: 1 nM
solubility thermodynamic [4]: 3 µM (≈ 1.27 µg/mL)
SMILES: CN(C)S(=O)(=O)c1ccc(-c2cnn3c2CN(c2ccnc4[nH]ccc24)CC3)cc1

IC50 [3]: 123 nM
IC50 [2]: > 10000 nM
IC50 [1]: 0.5 nM
solubility thermodynamic [4]: 188 µM (≈ 82.1 µg/mL)
SMILES: C[C@@H]1Cn2ncc(-c3ccc(S(=O)(=O)N(C)C)cc3)c2CN1c1ccnc2[nH]ccc12

Papp B→A [8]: 44 ×10⁻⁶ cm/s
IC50 [5]: > 2300 nM
IC50 [6]: 14000 nM
Papp A→B [9]: 10 ×10⁻⁶ cm/s
logD [10]: 2.4
IC50 [1]: 1 nM
solubility thermodynamic [4]: 965 µM (≈ 400 µg/mL)
IC50 [7]: 6500 nM
SMILES: C[C@@H]1Cn2ncc(C3CCN(S(C)(=O)=O)CC3)c2CN1c1ccnc2[nH]ccc12

Papp B→A [8]: 30 ×10⁻⁶ cm/s
IC50 [5]: 4400 nM
Vd [12]: 3.3 L/kg
IC50 [6]: 4300 nM
clearance [13]: 57 mL/min/kg
bioavailability [14]: 64%
Papp A→B [9]: 18 ×10⁻⁶ cm/s
logD [10]: 3.4
half-life [15]: 51.6 min
IC50 [1]: 0.4 nM
solubility thermodynamic [4]: 37 µM (≈ 16.6 µg/mL)
IC50 [7]: 1600 nM
SMILES: C[C@@H]1Cn2ncc(C3CCN(S(C)(=O)=O)CC3)c2CN1c1cc(Cl)nc2[nH]ccc12
IC50 [11]: 12500 nM

inhibition (INH) (Cytochrome P450 3A4): Not Active
IC50 [1]: 29 nM
SMILES: C[C@@H]1Cn2ncc(C3CCN(S(C)(=O)=O)CC3)c2CN1c1ccnc2[nH]ncc12

Source: ChEMBL document CHEMBL3351372, “Structure-Based Drug Design of Novel Potent and Selective Tetrahydropyrazolo[1,5-a]pyrazines as ATR Inhibitors” (ACS Med Chem Lett, 2015)
